In data set [1] the test system is HEK293. Nature of the data set: Cytotoxicity against HEK293 cells after 72 hrs by MTT assay. Type of data set: functional, cell-based. As to conditions: Homo sapiens, HEK293, 72 h. In outline: (§1)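 Cells seeded at 3x10^5 cells/mL 24 h before assay (HEK293, AsPC-1 in DMEM; Jurkat, W1308 in RPMI-1640; 10% FCS, 2-ME). Tenfold dilutions from […] to 1 nM added; untreated cells as controls. 72 h incubation, MTT 250 µg/ml added for last 6 h, formazan dissolved in DMSO, OD read. IC50 from titration curves; inhibition index = 1 − OD(treated)/OD(control).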
For orientation: Tetrazolium assays rely on reduction of a dye to a coloured formazan, in cell work by metabolically active cells.

Data set [2] concerns ASPC1. The data set is described as follows: Cytotoxicity against human AsPC1 cells after 72 hrs by MTT assay. The class given is functional, cell-based. As to conditions: ASPC1, 72 h. In outline:
as §1

Data set [3] deals with Jurkat. The data set is described as follows: Growth inhibition of human Jurkat cells at 100 uM after 72 hrs by MTT assay. Type of data set: functional. The settings on record: read-out: GI.
Data set [4] in a line: Growth inhibition of mouse W1308 cells at 100 uM after 72 hrs by MTT assay. As to conditions: W1308, 72 h, read-out: GI. The class given is functional.
Data set [5] can be described thus: Cytotoxicity against mouse W1308 cells after 72 hrs by MTT assay. As to conditions: W1308, 72 h. The class given is functional, cell-based. In outline: as §1
For data set [6], the system named is Jurkat. Nature of the data set: Cytotoxicity against human Jurkat cells after 72 hrs by MTT assay. The class given is functional, cell-based. In outline:
as §1

Data set [7] concerns ASPC1. Nature of the data set: Growth inhibition of human AsPC1 cells at 100 uM after 72 hrs by MTT assay. The class given is functional. As to conditions: ASPC1, 72 h, read-out: GI.
Data set [8] relates to HEK293. The data set is described as follows: Growth inhibition of HEK293 cells at 100 uM after 72 hrs by MTT assay. Type of data set: functional. The settings on record: Homo sapiens, HEK293, 72 h; read-out: GI.
In data set [9] the test system is Mus musculus. Nature of the data set: Toxicity in C57BL/6 mouse assessed as interphase microtubule de-stabilizing activity by measuring influx of rhodamine in to heart at 1 mg/kg, iv co-administered with rhodamine B by fluorimetry. As to conditions: in vivo. Type of data set: organism-based. Set-up: dose 1 mg/kg, route intravenous. In outline: (§2)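 Intact mice, 6–8 wk, 3 per group; compound dissolved in DMSO at 20 mM, 4 µl diluted into 200 µl saline (1 mg/kg), mixed with 50 µl rhodamine B, single i.v. injection; controls DMSO plus rhodamine B. Killed 4 h later; organs cut, extracted in 0.3N acid in ethanol 2 h at 37 °C, centrifuged, supernatant fluorescence read with 540 nm filter.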

The nature of data set [10]: Reduction in blood-brain barrier permeability in […]. Type of data set: ADME, tissue-based, C57BL/6, Endothelial cell. Also on record: scale not given: the % may be the effect or the level left. The settings on record: mouse. In outline:
as §2

Data set [11] concerns Mus musculus. The data set is described as follows: Toxicity in C57BL/6 mouse assessed as interphase microtubule de-stabilizing activity by measuring influx of rhodamine in to spleen at 1 mg/kg, iv co-administered with rhodamine B by fluorimetry. As to conditions: in vivo. The class given is organism-based. Also on record: dose 1 mg/kg, route intravenous. In outline:
as §2

For data set [12], the system named is Mus musculus. Nature of the data set: Toxicity in C57BL/6 mouse assessed as interphase microtubule de-stabilizing activity by measuring leakage of rhodamine through the gut at 1 mg/kg, iv co-administered with rhodamine B by fluorimetry. Also on record: dose 1 mg/kg, route intravenous. The class given is organism-based. As to conditions: in vivo. In outline:
as §2

Data set [13] can be described thus: Inhibition of lamb brain tubulin polymerization assessed as reduction in microtubule assembly by spectrophotometry. Set-up: species or system Ovis aries. In outline:
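Tubulin purified from lamb brain by ammonium sulfate fractionation and ion-exchange chromatography. Assembly in 20 mM sodium phosphate, 1 mM EGTA, 10 mM MgCl2, 3.4 M glycerol, 1 mM GTP, pH 6.5, started by warming to 37 °C; turbidity followed at 350 nm over time. Inhibition plotted against ligand:tubulin molar ratio.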

Data set [14] in a line: Induction of apoptosis in mouse W1308 cells assessed as apoptotic cells level at 200 nM after 48 hrs by 3,3'-dihexyloxacarbocyanine iodide and propidium iodide staining based flow cytometry (reference value: 11%). Type of data set: functional. (A flow cytometer gives signals particle by particle.)
The nature of data set [15]: Induction of apoptosis in mouse W1308 cells assessed as pre-apoptotic cells level at 200 nM after 48 hrs by 3,3'-dihexyloxacarbocyanine iodide and propidium iodide staining based flow cytometry (reference value: 17%). The class given is functional.

Structures are written as SMILES. A value given as a limit tells only on which side of the number the result lay.

As to `COc1cc2c(c(OC)c1OC)-c1cc3cc(CCO)oc3cc1[C@@H](NC(C)=O)CC2`, the IC50 in data set [1] turned out to be 1 µM; in data set [2], 2 µM; in [5], 1 µM; in data set [6], 1 µM. The inhibition of growth at 100 µM in [3], in data set [4], in [7] and in data set [8] was 50% in each case.
As to `COc1ccc(/C=C\c2cc(OC)c(OC)c(OC)c2)cc1O` [COMBRETASTATIN A4], the Activity result in data set [9] was “Toxic”; in data set [10], 40%; in data set [11], “Toxic”; in data set [12] it was “Toxic”. Besides, the ligand/tubulin molar ratio in data set [13] is 0.09.
Turning to `COc1cc2c(c(OC)c1OC)-c1cc3cc(-c4ccccn4)oc3cc1[C@@H](NC(C)=O)CC2`, the IC50 worked out at 20 µM in data set [1], 20 µM in [2], 10 µM in data set [5] and 20 µM in data set [6].
Consider `COc1cc2c(c(OC)c1OC)-c1cc3cc(COC(C)=O)oc3cc1[C@@H](NC(C)=O)CC2`, for which the IC50 in data set [1] is 1 µM; in [2] it was 2 µM; in [5], 1 µM; in data set [6] it was 1 µM. Besides, the inhibition of growth at 100 µM in data set [3], in data set [4], in [7] and in data set [8] was 50% in each case.
Turning to `COc1cc2c(c(OC)c1OC)-c1ccc(OC)c(=O)cc1[C@@H](NC(C)=O)CC2` [COLCHICINE], the Activity result in data set [9], in [11] and in data set [12] was “Toxic” in each case.
Take `COc1cc2c(c(OC)c1OC)-c1cc3cc(C(C)O)oc3cc1[C@@H](NC(C)=O)CC2` (some centres undefined): the Activity is 20% in data set [14] and 29% in data set [15]. Also, the IC50 was < 0.2 µM in data set [1]; < 0.2 µM in data set [2]; < 0.2 µM in data set [5]; < 0.2 µM in data set [6]; 0.3 molar ratio in data set [13]. Besides, the inhibition of growth at 100 µM in [3], in data set [4], in data set [7] and in data set [8] was 60% in each case.
On to `COC(=O)CCCCCCCCc1cc2cc3c(cc2o1)[C@@H](NC(C)=O)CCc1cc(OC)c(OC)c(OC)c1-3`, for which the IC50 in data set [1], in data set [2], in data set [5] and in data set [6] was > 100 µM throughout.
For the compound `COc1cc2c(c(OC)c1OC)-c1cc3ccn(C)c3cc1C(=O)CC2`, the IC50 is < 0.2 µM in data set [1], 0.8 µM in data set [2], < 0.2 µM in data set [5] and < 0.1 µM in data set [6].
For `COc1cc2c(c(OC)c1OC)-c1ccc3c(ccn3C)c1C(=O)CC2`, the Activity in [14] was determined as 29%; in [15], 20%. Also, the IC50 in [1], in data set [2], in data set [5] and in data set [6] was < 0.02 µM throughout.
Turning to `COc1cc2c(c(OC)c1OC)-c1cc3cc(-c4ccccc4)oc3cc1[C@@H](NC(C)=O)CC2`, the IC50 in data set [1] turned out to be 4 µM; in data set [2], 20 µM; in data set [5], 8 µM; in [6], 4 µM.
In the case of `CCN(CC)Cc1cc2cc3c(cc2o1)[C@@H](NC(C)=O)CCc1cc(OC)c(OC)c(OC)c1-3`, the IC50 in data set [1] was > 100 µM; in [2], 20 µM; in data set [5] it was > 100 µM; in data set [6] it was > 100 µM.
With `COc1cc2c(c(OC)c1OC)-c1cc3cc(C4(O)CCCC4)oc3cc1[C@@H](NC(C)=O)CC2`, the IC50 in data set [1] worked out at 4 µM; in data set [2], 20 µM; in [5], 8 µM; in data set [6], 4 µM. For the same compound, the inhibition of growth at 100 µM in data set [3], in data set [4], in [7] and in [8] was 50% throughout.

Values taken from ChEMBL document CHEMBL3392953, “Synthesis and biological evaluation of furanoallocolchicinoids” (J Med Chem, 2015).
